Measurements: ChEMBL document CHEMBL1157074, “Hyaluronidase inhibitors from "Cimicifugae Rhizoma" (a mixture of the rhizomes of Cimicifuga dahurica and C. heracleifolia)” (J Nat Prod, 2010)

Assay: Inhibition of bovine testis hyaluronidase type 4 after 20 mins by modified Morgan-Elson method
Design: species or system Bos taurus
Procedure, shortened: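 Bovine testis hyaluronidase (Type IV-S, 400 NF units/mL stock) preincubated with sample in 0.1 mol/L acetate buffer pH 3.5, 20 min, 37 °C. Activated with 2.5 mmol/L CaCl2 for 20 min, then rooster-comb potassium hyaluronate (0.4 mg/mL stock) added for 40 min. Stopped with NaOH, boiled with boric acid, p-dimethylaminobenzaldehyde colour read at 585 nm. Percent inhibition corrected against blanks.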

Row | Compound | IC50
1 | O=C(/C=C/c1ccc(O)c(O)c1)O[C@H](Cc1ccc(O)c(O)c1)C(=O)O [ROSMARINIC ACID] | 545 µM
2 | COc1cc(/C=C/C(=O)O[C@H](C(=O)O)[C@](O)(Cc2ccc(O)c(O)c2)C(=O)O)ccc1O[C@@H]1O[C@H](CO)[C@H](O)[C@H](O)[C@H]1O [SHOMASIDE A] | 573 µM
3 | O=C(O[C@H](C(=O)O)[C@](O)(Cc1ccc(O)c(O)c1)C(=O)O)c1ccc(O)cc1 [CIMICIFUGIC ACID H] | 525 µM
4 | COc1cc(/C=C/C(=O)O[C@H](C(=O)O)[C@](O)(Cc2ccc(O)c(O)c2)C(=O)O)cc(OC)c1O [CIMICIFUGIC ACID I] | 143 µM
5 | COC(=O)C(O)C(Cc1ccc(O)cc1)(OC(=O)/C=C/c1ccc(O[C@@H]2O[C@H](CO)[C@@H](O)[C@H](O)[C@H]2O)c(OC)c1)C(=O)O (some centres not stated) [SHOMASIDE D] | > 658 µM
6 | O=C(/C=C/c1ccc(O)c(O)c1)O[C@H](C(=O)O)[C@](O)(Cc1ccc(O)c(O)c1)C(=O)O [FUKINOLIC ACID] | 144 µM
7 | COc1cc(/C=C/C(=O)O[C@H](C(=O)O)[C@](O)(Cc2ccc(O)cc2)C(=O)O)ccc1O[C@@H]1O[C@H](CO)[C@H](O)[C@H](O)[C@H]1O [SHOMASIDE B] | 430 µM
8 | COc1cc(/C=C/C(=O)O[C@H](C(=O)O)[C@](O)(Cc2ccc(O)cc2)C(=O)O)ccc1O[C@@H]1O[C@H](CO)[C@@H](O)[C@H](O)[C@H]1O [SHOMASIDE C] | 663 µM
9 | COc1cc(OC(=O)/C=C/c2ccc(O[C@@H]3O[C@H](CO)[C@H](O)[C@H](O)[C@H]3O)c(OC)c2)ccc1CCO [SHOMASIDE E] | > 790 µM

Next, values leading:

Row | IC50 | Compound
10 | 251 µM | O=C(/C=C/c1ccc(O)cc1)O[C@H](C(=O)O)[C@](O)(Cc1ccc(O)c(O)c1)C(=O)O [CIMICIFUGIC ACID C]
11 | 138 µM | COc1ccc(/C=C/C(=O)O[C@H](C(=O)O)[C@](O)(Cc2ccc(O)c(O)c2)C(=O)O)cc1OC [CIMICIFUGIC ACID G]
12 | 153 µM | O=C(/C=C/c1ccc(O)c(O)c1)O[C@H](C(=O)O)[C@](O)(Cc1ccc(O)cc1)C(=O)O [CIMICIFUGIC ACID D]
13 | 112 µM | COc1cc(/C=C/C(=O)O[C@H](C(=O)O)[C@](O)(Cc2ccc(O)c(O)c2)C(=O)O)ccc1O [CIMICIFUGIC ACID A]
14 | 193 µM | COc1cc(/C=C/C(=O)O[C@H](C(=O)O)[C@](O)(Cc2ccc(O)cc2)C(=O)O)cc(OC)c1O [CIMICIFUGIC ACID J]
15 | 82 µM | COc1ccc(/C=C/C(=O)O[C@H](C(=O)O)[C@](O)(Cc2ccc(O)c(O)c2)C(=O)O)cc1O [CIMICIFUGIC ACID B]
16 | 120 µM | COc1cc(/C=C/C(=O)O[C@H](C(=O)O)[C@](O)(Cc2ccc(O)cc2)C(=O)O)ccc1O [CIMICIFUGIC ACID E]
17 | 92 µM | COc1ccc(/C=C/C(=O)O[C@H](C(=O)O)[C@](O)(Cc2ccc(O)cc2)C(=O)O)cc1O [CIMICIFUGIC ACID F]
